Results on eight compounds are retold here after ChEMBL document CHEMBL1157464, “1-[(3-Aryloxy-3-aryl)propyl]-1H-imidazoles, new imidazoles with potent activity against Candida albicans and dermatophytes. Synthesis, structure-activity relationship, and molecular modeling studies” (J Med Chem, 2008).

The subject of series [1] is Candida albicans. The series can be described thus: Antifungal activity against Candida albicans ATCC 10261 at 35 degC after 48 to 96 hrs by broth microdilution test. The format is functional. As to conditions: for MFC: Candida albicans, ATCC 10261, read-out: MFC. The essentials: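 Minimal fungicidal concentration for Candida. […] MFC is the lowest concentration allowing fewer than two colonies (99% killing).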

The test system of series [2] is Candida albicans. The series can be described thus: Antifungal activity against Candida albicans ATCC 10261 at 35 degC after 48 hrs by broth microdilution test. It is filed as functional. As to conditions: Candida albicans, ATCC 10261, 48 h; for MIC: read-out: MIC; for MIC50: read-out: MIC50; for MIC90: read-out: MIC90. The method in brief: (§1)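 Broth microdilution per NCCLS M27-A2. Stocks in 100% DMSO, diluted in RPMI 1640 with 0.165 M MOPS at pH 7.0; final range 0.25–128 µg/mL. Inoculum 1000–5000 cells/mL from SDA subcultures. […] C. parapsilosis ATCC22019 served as QC strain.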

For series [3], the system named is Arthrodermataceae. The series is described as follows: Antifungal activity against dermatophytes at 28 degC after 48 to 96 hrs by broth microdilution test.
The subject of series [4] is Candida parapsilosis. The series can be described thus: Antifungal activity against Candida parapsilosis ATCC 22019 at 35 degC after 48 hrs by broth microdilution test. It is filed as functional. Particulars: Lodderomyces parapsilosis, ATCC 22019, 48 h; for MFC: read-out: MFC; for MIC: read-out: MIC. The essentials:
as §1

The test system of series [5] is Arthrodermataceae. The series is described as follows: Antifungal activity against dermatophytes at 28 degC after 7 days by broth microdilution test. It is filed as functional. Particulars: 168 h. The method in brief:
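Ten clinical isolates (two M. canis, five M. gypseum, three T. mentagrophytes) tested by NCCLS M38-A broth microdilution in MOPS-buffered RPMI 1640, pH 7.0, over 0.25–128 µg/mL. Conidial/hyphal suspension from PDA slants (28 °C, 7 days) adjusted to 65–70% transmittance at OD530, then diluted 1:50.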

The test system of series [6] is Arthrodermataceae. The series is described as follows: Antifungal activity against dermatophytes at 28 degC after 5 days by broth microdilution test. As to conditions: for MFC: Arthrodermataceae.
A short description of series [7]: Cytotoxicity against human K562 cells after assessed as reduction of cell viability 24 hrs by MTT assay. The format is cell-based. The method in brief: (§2)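 U937 and K562 cells, from ATCC, plated at 5 × 10^4/mL in phenol-red-free RPMI-1640 with 20% FBS and penicillin/streptomycin. Compounds added 2 h later at 25–100 µg/mL, then 24 h at 37 °C. MTT at 1 mg/mL for 3 h, formazan dissolved in isopropanol with 0.1 N HCl, absorbance read at 570 nm. CC50 is the concentration reducing viability by 50% versus the drug-free control.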

Series [8] can be described thus: Cytotoxicity against human U937 cells assessed as reduction of cell viability after 24 hrs by MTT assay. The format is cell-based, U-937. The essentials: as §2

Values after ≈ are worked out from the molar mass of the structure shown.

Turning to `CC(C)(C)c1ccc(OC(CCn2ccnc2)c2ccc(Cl)cc2)cc1` (stereo not drawn), in series [1], the MFC50 turned out to be 64 µg/mL (≈ 173 µM), the MFC90 was 64 µg/mL (≈ 173 µM) and the MFC was determined as 64 µg/mL (≈ 173 µM). In addition, in series [2], the MIC was found to be 57.1 µg/mL (≈ 155 µM), the MIC50 came out at 64 µg/mL (≈ 173 µM) and the MIC90 came out at 64 µg/mL (≈ 173 µM). For the same compound, the MFC50 in series [3] stood at 16 µg/mL (≈ 43.4 µM). Further, in series [4], the MFC turned out to be 4 µg/mL (≈ 10.8 µM) and the minimum inhibitory concentration (MIC) is 2 µg/mL (≈ 5.42 µM). Moreover, in series [5], the minimal inhibitory concentration (MIC) was 9.2 µg/mL (≈ 24.9 µM), the MIC50 amounted to 8 µg/mL (≈ 21.7 µM) and the MIC90 came out at 16 µg/mL (≈ 43.4 µM). Moreover, in series [6], the MFC90 came to 32 µg/mL (≈ 86.7 µM) and the MFC is 26 µg/mL (≈ 70.5 µM).

Regarding `Fc1ccc(C(CCn2ccnc2)Oc2ccccc2)cc1` (stereo not drawn), in series [1], the MFC50 amounted to 64 µg/mL (≈ 216 µM), the MFC90 was 64 µg/mL (≈ 216 µM) and the MFC was found to be 57.6 µg/mL (≈ 194 µM). For the same compound, in series [2], the minimum inhibitory concentration (MIC) came out at 32.1 µg/mL (≈ 108 µM), the MIC50 stood at 32 µg/mL (≈ 108 µM) and the MIC90 came out at 64 µg/mL (≈ 216 µM). In series [3], the MFC50 came to 32 µg/mL (≈ 108 µM). In addition, in series [4], the MFC turned out to be 32 µg/mL (≈ 108 µM) and the MIC worked out at 8 µg/mL (≈ 27 µM). In series [5], this compound gave an MIC of 16.1 µg/mL (≈ 54.3 µM), an MIC50 of 16 µg/mL (≈ 54 µM) and an MIC90 of 16 µg/mL (≈ 54 µM). In series [6], this compound returned an MFC90 of 32 µg/mL (≈ 108 µM) and an MFC of 28.5 µg/mL (≈ 96.2 µM).

Take `Clc1ccc(C(CCn2cncn2)Oc2ccc(Cl)cc2Cl)cc1` (stereo not drawn): the MFC50 in series [1] was above 128 µg/mL; in series [3], 32 µg/mL (≈ 83.6 µM). For the same compound, the MFC90 in series [1] and in series [6] was above 128 µg/mL each time. In addition, the MFC in series [1] is above 128 µg/mL; in series [4], 64 µg/mL (≈ 167 µM); in series [6] it was 138 µg/mL (≈ 360 µM). Also, the MIC in series [2] is above 128 µg/mL; in series [4], 32 µg/mL (≈ 83.6 µM); in series [5] it was 10.4 µg/mL (≈ 27.2 µM). The figures for the MIC50 in series [2] and in series [5] were above 128 µg/mL and 8 µg/mL (≈ 20.9 µM), respectively. The MIC90 in series [2] was above 128 µg/mL; in series [5] it was 16 µg/mL (≈ 41.8 µM).

Turning to `Clc1ccc(OC(CCn2cncn2)c2ccccc2)c(Cl)c1` (stereo not drawn), in series [1], the MFC50 was above 128 µg/mL, the MFC90 was above 128 µg/mL and the MFC was above 128 µg/mL. Also, in series [2], the MIC was above 128 µg/mL, the MIC50 was above 128 µg/mL and the MIC90 was above 128 µg/mL. The compound further came in with an MFC50 in series [3] of 32 µg/mL (≈ 91.9 µM). In series [4], the MFC was determined as 64 µg/mL (≈ 184 µM) and the MIC amounted to 32 µg/mL (≈ 91.9 µM). In series [5], this compound displayed an MIC of 22.4 µg/mL (≈ 64.3 µM), an MIC50 of 16 µg/mL (≈ 45.9 µM) and an MIC90 of 32 µg/mL (≈ 91.9 µM). For the same compound, in series [6], the MFC90 worked out at 64 µg/mL (≈ 184 µM) and the MFC stood at 44.8 µg/mL (≈ 129 µM).

In the case of `Clc1ccc(C(CCn2ccnc2)OCc2ccc(Cl)cc2Cl)cc1` (stereo not drawn), in series [1], the MFC50 came out at 64 µg/mL (≈ 162 µM), the MFC90 came to 64 µg/mL (≈ 162 µM) and the MFC stood at 62 µg/mL (≈ 157 µM). Further, in series [2], the MIC worked out at 60.2 µg/mL (≈ 152 µM), the MIC50 came out at 64 µg/mL (≈ 162 µM) and the MIC90 is 64 µg/mL (≈ 162 µM). Moreover, the MFC50 in series [3] worked out at 16 µg/mL (≈ 40.4 µM). Further, in series [4], the MFC came to 32 µg/mL (≈ 80.9 µM) and the minimal inhibitory concentration (MIC) amounted to 4 µg/mL (≈ 10.1 µM). In series [5], this compound displayed an MIC of 7 µg/mL (≈ 17.7 µM), an MIC50 of 8 µg/mL (≈ 20.2 µM) and an MIC90 of 8 µg/mL (≈ 20.2 µM). Besides, in series [6], the MFC90 is 16 µg/mL (≈ 40.4 µM) and the MFC was 17.3 µg/mL (≈ 43.7 µM).

Consider `Cc1ccc(C(CCn2ccnc2)Oc2ccc(C)cc2Cl)cc1` (stereo not drawn), for which the CC50 at 24 h in series [7] was determined as 123 µM. In addition, in series [8], the CC50 at 24 h worked out at 151 µM. In series [1], the MFC50 worked out at 32 µg/mL (≈ 93.9 µM), the MFC90 amounted to 32 µg/mL (≈ 93.9 µM) and the MFC is 24 µg/mL (≈ 70.4 µM). For the same compound, in series [2], the MIC turned out to be 6.5 µg/mL (≈ 19.1 µM), the MIC50 was found to be 8 µg/mL (≈ 23.5 µM) and the MIC90 was found to be 8 µg/mL (≈ 23.5 µM). In series [4], the MFC stood at 8 µg/mL (≈ 23.5 µM) and the MIC was determined as 4 µg/mL (≈ 11.7 µM).

In the case of `Cc1ccc(C(CCn2cncn2)Oc2ccc(Cl)cc2Cl)cc1` (stereo not drawn), in series [1], the MFC50 was above 128 µg/mL, the MFC90 is above 128 µg/mL and the MFC is above 128 µg/mL. Besides, in series [2], the minimal inhibitory concentration (MIC) was above 128 µg/mL, the MIC50 is above 128 µg/mL and the MIC90 is above 128 µg/mL. In addition, the MFC50 in series [3] amounted to 32 µg/mL (≈ 88.3 µM). In addition, in series [4], the minimal fungicidal concentration (MFC) is 64 µg/mL (≈ 177 µM) and the minimum inhibitory concentration (MIC) was 32 µg/mL (≈ 88.3 µM). In series [5], 17.6 µg/mL (≈ 48.6 µM) was the least that counted as inhibitory (MIC), the MIC50 amounted to 16 µg/mL (≈ 44.2 µM) and the MIC90 was found to be 32 µg/mL (≈ 88.3 µM). In series [6], this compound yielded an MFC90 above 128 µg/mL and an MFC of 122 µg/mL (≈ 336 µM).

With `Clc1ccc(C(OCCn2ccnc2)c2ccccc2)c(Cl)c1.O=[N+]([O-])O` (stereo not drawn), in series [1], the MFC50 is 128 µg/mL, the MFC90 was above 256 µg/mL and the MFC was found to be 158 µg/mL. Moreover, in series [2], the MIC came to 46.1 µg/mL, the MIC50 came out at 32 µg/mL and the MIC90 was 64 µg/mL. Moreover, the MFC50 in series [3] was determined as 8 µg/mL. In series [4], the MFC was found to be 32 µg/mL and the minimal inhibitory concentration (MIC) was found to be 16 µg/mL. Further, in series [5], the lowest concentration to inhibit growth (MIC) was 7 µg/mL, the MIC50 is 8 µg/mL and the MIC90 amounted to 8 µg/mL. In series [6], this compound showed an MFC90 of 8 µg/mL and a minimum fungicidal concentration (MFC) of 7.5 µg/mL.
